Source: ChEMBL document CHEMBL3992522, “Antileishmanial Activity of Pyrazolopyridine Derivatives and Their Potential as an Adjunct Therapy with Miltefosine” (J Med Chem, 2017)

How the values were obtained:
Leishmania donovani [1] = test: Antileishmanial activity against Leishmania donovani MHOM/IN/80/DD8 promastigote forms harboring luciferase gene at 25 uM after 72 hrs by Steady-Glo reagent based luminescence assay relative to control; format: functional; conditions: MHOM/IN/80/DD8, 72 h, read-out: GI
Outline: (§1)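 Exponential-phase Dd8-Luc promastigotes at 1×10^6/mL in M199 with 10% FBS, 24 °C, given 50 and 25 µM for 72 h. Vehicle 0.1% DMSO. Steady-Glo added 1:1, luminescence (RLU) read. IC50 from four-parameter Hill regression, derived only where inhibition exceeded 90%. Means of at least three independent experiments.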

Leishmania donovani [2] = test: Antileishmanial activity against Leishmania donovani MHOM/IN/80/DD8 promastigote forms harboring luciferase gene at 50 uM after 72 hrs by Steady-Glo reagent based luminescence assay relative to control; format: functional; conditions: MHOM/IN/80/DD8, 72 h, read-out: GI; outline: as §1
Leishmania donovani [3] = test: Antileishmanial activity against Leishmania donovani MHOM/IN/80/DD8 amastigote forms harboring luciferase gene infected in mouse J774 cells at 25 uM after 72 hrs by Steady-Glo reagent based luminescence assay relative to control; format: functional; conditions: MHOM/IN/80/DD8, J774, 72 h, read-out: GI
Outline: (§2)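 Stationary-phase luciferase-expressing Dd8 promastigotes infected into J774 macrophages (4×10^4/mL seeded, 24 h, 37 °C, 5% CO2) at 1:8 macrophage:parasite for 24 h. Non-internalised parasites washed off. Compounds added at 50 and 25 µM in RPMI/10% FBS for 72 h. Lysis with Steady-Glo luciferin reagent plus PBS, luminescence read. Inhibition relative to untreated infected controls.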

Leishmania donovani [4] = test: Antileishmanial activity against Leishmania donovani MHOM/IN/80/DD8 amastigote forms harboring luciferase gene infected in mouse J774 cells at 50 uM after 72 hrs by Steady-Glo reagent based luminescence assay relative to control; format: functional; conditions: MHOM/IN/80/DD8, J774, 72 h, read-out: GI; outline: as §2
Leishmania donovani [5] = test: Antileishmanial activity against Leishmania donovani MHOM/IN/80/DD8 amastigote forms harboring luciferase gene infected in mouse J774 cells after 72 hrs by Steady-Glo reagent based luminescence assay; format: functional, cell-based; conditions: MHOM/IN/80/DD8, J774, 72 h
[6] = Cytotoxicity against mouse J774 cells assessed as reduction in cell viability after 72 hrs by MTT assay; format: cell-based
Outline: (§3)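 Vero and J774 cells seeded at 1×10^5 per well for 24 h, then exposed 72 h to seven two-fold dilutions from 500 to 7.81 μM. MTT solution (5 mg/mL stock) added for 2 h at 37 °C, formazan dissolved in DMSO and read at 540 nm. CC50 derived by the Huber and Koella method.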

[7] = Cytotoxicity against African green monkey Vero cells assessed as reduction in cell viability after 72 hrs by MTT assay; format: cell-based; conditions: chlorocebus sabaeus; outline: as §3
[8] = Selectivity index, ratio of CC50 for mouse J774 cells to IC50 for Leishmania donovani MHOM/IN/80/DD8 amastigote forms infected in mouse J774 cells; format: toxicity, cell-based; conditions: read-out: Ratio CC50/IC50
Outline: (§4)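 CC50: Vero or J774 cells (1×10^5/well) exposed 72 h to seven two-fold dilutions, 500–7.81 μM; MTT 2 h at 37 °C, formazan in DMSO read at 540 nm. IC50: luciferase-expressing Dd8 amastigotes in J774 macrophages (1:8), 72 h, luminescence, four-parameter Hill fit. SI = CC50/IC50, IC50 mean of three experiments.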

[9] = Selectivity index, ratio of CC50 for African green monkey Vero cells to IC50 for Leishmania donovani MHOM/IN/80/DD8 amastigote forms infected in mouse J774 cells; format: toxicity, cell-based; conditions: read-out: Ratio CC50/IC50; outline: as §4
Leishmania donovani [10] = test: Antileishmanial activity against Leishmania donovani amastigote forms infected in Balb/c mouse assessed as inhibition of parasitic burden in liver at 5 mg/kg, po administered for 5 consecutive days measured on day 7 post last treatment by Giemsa staining based assay relative to control; format: functional; conditions: 168 h
Leishmania donovani [11] = test: Antileishmanial activity against Leishmania donovani amastigote forms infected in Balb/c mouse assessed as inhibition of parasitic burden in spleen at 5 mg/kg, po administered for 5 consecutive days measured on day 7 post last treatment by Giemsa staining based assay relative to control; format: functional; conditions: 168 h
Mus musculus [12] = test: Decrease in TGFbeta level in Balb/c mouse splenocytes infected with Leishmania donovani amastigote forms at 25 mg/kg, po administered for 5 consecutive days measured on day 4 post last treatment by sandwich ELISA relative to control; format: functional; conditions: 96 h
Mus musculus [13] = test: Increase in IFNgamma level in Balb/c mouse splenocytes infected with Leishmania donovani amastigote forms at 25 mg/kg, po administered for 5 consecutive days measured on day 4 post last treatment by sandwich ELISA relative to control; format: functional
Mus musculus [14] = test: Increase in TNFalpha level in Balb/c mouse splenocytes infected with Leishmania donovani amastigote forms at 25 mg/kg, po administered for 5 consecutive days measured on day 4 post last treatment by sandwich ELISA relative to control; format: functional
Mus musculus [15] = test: Increase in IL-12 level in Balb/c mouse splenocytes infected with Leishmania donovani amastigote forms at 25 mg/kg, po administered for 5 consecutive days measured on day 4 post last treatment by sandwich ELISA relative to control; format: functional
Mus musculus [16] = test: Increase in IFNgamma level in Balb/c mouse splenocytes infected with Leishmania donovani amastigote forms at 25 mg/kg, po administered for 5 consecutive days measured on day 7 post last treatment by sandwich ELISA relative to control; format: functional
Mus musculus [17] = test: Increase in TNFalpha level in Balb/c mouse splenocytes infected with Leishmania donovani amastigote forms at 25 mg/kg, po administered for 5 consecutive days measured on day 7 post last treatment by sandwich ELISA relative to control; format: functional
Mus musculus [18] = test: Increase in IL-12 level in Balb/c mouse splenocytes infected with Leishmania donovani amastigote forms at 25 mg/kg, po administered for 5 consecutive days measured on day 7 post last treatment by sandwich ELISA relative to control; format: functional
Mus musculus [19] = test: Decrease in IL-10 level in Balb/c mouse splenocytes infected with Leishmania donovani amastigote forms at 25 mg/kg, po administered for 5 consecutive days measured on day 4 post last treatment by sandwich ELISA relative to control; format: functional; conditions: 96 h
Mus musculus [20] = test: Decrease in TGFbeta level in Balb/c mouse splenocytes infected with Leishmania donovani amastigote forms at 25 mg/kg, po administered for 5 consecutive days measured on day 7 post last treatment by sandwich ELISA relative to control; format: functional; conditions: 168 h
Mus musculus [21] = test: Decrease in IL-10 level in Balb/c mouse splenocytes infected with Leishmania donovani amastigote forms at 25 mg/kg, po administered for 5 consecutive days measured on day 7 post last treatment by sandwich ELISA relative to control; format: functional; conditions: 168 h
Mus musculus [22] = test: (§5) Increase in iNOS-mediated NO generation in Balb/c mouse splenocytes infected with Leishmania donovani amastigote forms at 25 mg/kg, po for 5 consecutive days measured on day 4 post last treatment followed by soluble Leishmania donovani promastigote antigen-stimulation for 72 hrs by Griess assay relative to control; format: functional
Mus musculus [23] = test: as §5, with “5” for “25”, “4 and 7” for “4”; format: functional
Outline: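 Splenocytes from treated infected BALB/c mice (5-day regimen, i.p. test compound, oral miltefosine; n = 5) isolated day 4 and day 7 post-treatment. Cultured in phenol red-free RPMI 1640 with 5 μg/mL SLA for 72 h at 37 °C, 5% CO2. Supernatant nitrite measured by Griess assay at 540 nm against a sodium nitrite standard curve.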

Which inhibition of growth at 25 µM (Leishmania donovani [1]) does the source give for CCCCCCCCCCCCCCCCOP(=O)([O-])OCC[N+](C)(C)C [MILTEFOSINE] here?
Its inhibition of growth at 25 µM is 100%.

What about the inhibition of growth at 50 µM (Leishmania donovani [2]) of the same compound?
Its inhibition of growth at 50 µM is 100%.

And the inhibition of growth at 25 µM (Leishmania donovani [3])?
The inhibition of growth at 25 µM was 99.8%.

And the inhibition of growth at 50 µM (Leishmania donovani [4])?
Its inhibition of growth at 50 µM is 100%.

What about the IC50 (Leishmania donovani [5]) of the same compound?
The IC50 was 9.46 µM.

What about the CC50 at 72 h [6] of the same compound?
Its CC50 at 72 h is 55.7 µM.

What about the CC50 at 72 h [7] of the same compound?
The CC50 at 72 h was 50.8 µM.

And the selectivity ratio [8]?
Its selectivity ratio is 5.8.

And the selectivity ratio [9]?
The selectivity ratio was 5.3.

And the inhibition in vivo at 5 mg/kg (Leishmania donovani [10])?
The inhibition in vivo at 5 mg/kg was > 75%.

And the inhibition in vivo at 5 mg/kg (Leishmania donovani [11])?
Its inhibition in vivo at 5 mg/kg is > 61%.

What about the inhibition in vivo at 25 mg/kg (Mus musculus [12]) of the same compound?
Its inhibition in vivo at 25 mg/kg is 87.5%.

What about the “fold change (FC)” value (Mus musculus [13]) of the same compound?
The value was 9.1.

What about the “fold change (FC)” value (Mus musculus [14]) of the same compound?
The value was 6.5.

What about the “fold change (FC)” value (Mus musculus [15]) of the same compound?
The value was 12.9.

And the “fold change (FC)” value (Mus musculus [16])?
The value was 8.1.

And the “fold change (FC)” value (Mus musculus [17])?
Its value is 5.3.

And the “fold change (FC)” value (Mus musculus [18])?
Its value is 9.5.

And the inhibition in vivo at 25 mg/kg (Mus musculus [19])?
Its inhibition in vivo at 25 mg/kg is 88.7%.

And the inhibition in vivo at 25 mg/kg (Mus musculus [20])?
The inhibition in vivo at 25 mg/kg was 94.6%.

And the inhibition in vivo at 25 mg/kg (Mus musculus [21])?
The inhibition in vivo at 25 mg/kg was 92.9%.

What about the “fold change (FC)” value (Mus musculus [22]) of the same compound?
The value was 7.4.

What about the “fold change (FC)” value (Mus musculus [23]) of the same compound?
The value was 4.3.
